In ChEMBL document CHEMBL3994591, “Novel ferulic amide derivatives with tertiary amine side chain as acetylcholinesterase and butyrylcholinesterase inhibitors: The influence of carbon spacer length, alkylamine and aromatic group” (Eur J Med Chem, 2017):

Legend:
[1] = organism: Homo sapiens; assay: Selectivity index, ratio of IC50 for butyrylcholinesterase (unknown origin) to IC50 for acetylcholinesterase (unknown origin)
[2] = molecular target: T1, Acetylcholinesterase (Homo sapiens, UniProt P22303); assay: Inhibition of acetylcholinesterase (unknown origin) using acetylthiocholine iodide as substrate after 25 mins by Ellmann method
T1 sequence (P22303 whole entry): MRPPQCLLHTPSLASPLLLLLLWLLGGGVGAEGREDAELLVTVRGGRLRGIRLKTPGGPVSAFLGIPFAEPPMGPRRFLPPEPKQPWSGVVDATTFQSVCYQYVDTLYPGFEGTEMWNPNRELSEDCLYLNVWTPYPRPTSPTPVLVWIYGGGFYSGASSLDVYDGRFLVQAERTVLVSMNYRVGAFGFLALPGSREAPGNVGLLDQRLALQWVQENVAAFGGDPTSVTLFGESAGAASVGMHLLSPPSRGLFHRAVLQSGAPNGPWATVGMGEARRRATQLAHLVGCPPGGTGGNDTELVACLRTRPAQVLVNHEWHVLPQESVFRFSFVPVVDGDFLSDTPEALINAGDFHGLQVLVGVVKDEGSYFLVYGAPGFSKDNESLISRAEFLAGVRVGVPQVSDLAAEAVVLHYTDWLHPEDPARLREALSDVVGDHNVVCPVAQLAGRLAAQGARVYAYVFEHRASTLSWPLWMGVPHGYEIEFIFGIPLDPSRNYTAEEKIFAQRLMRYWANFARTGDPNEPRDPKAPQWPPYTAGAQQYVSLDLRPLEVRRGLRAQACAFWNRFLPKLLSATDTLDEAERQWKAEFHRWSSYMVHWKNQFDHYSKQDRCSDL
Procedure, shortened: (§1)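 Modified Ellman assay, triplicate. Compounds dissolved in Tween 80, diluted with water to five concentrations. Mix: enzyme […], substrate (acetylthiocholine iodide or butyrylthiocholine iodide) and test compound in phosphoric acid buffer, pH 8.0, 0.1 mol/L. Incubated 25 min at 30 °C, then terminated. IC50 reported as mean ± SD of three experiments.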

[3] = molecular target: T1, Acetylcholinesterase; assay: Competitive inhibition of acetylcholinesterase (unknown origin) using acetylthiocholine iodide as substrate by Michaelis-Menten plot analysis
[4] = molecular target: T1, Acetylcholinesterase; assay: Noncompetitive inhibition of acetylcholinesterase (unknown origin) using acetylthiocholine iodide as substrate by Michaelis-Menten plot analysis
[5] = molecular target: Cholinesterase (Homo sapiens, UniProt P06276); assay: Inhibition of butyrylcholinesterase (unknown origin) using butyrylthiocholine iodide as substrate after 25 mins by Ellmann method; procedure, shortened: as §1
Chain of Cholinesterase (P06276 whole entry): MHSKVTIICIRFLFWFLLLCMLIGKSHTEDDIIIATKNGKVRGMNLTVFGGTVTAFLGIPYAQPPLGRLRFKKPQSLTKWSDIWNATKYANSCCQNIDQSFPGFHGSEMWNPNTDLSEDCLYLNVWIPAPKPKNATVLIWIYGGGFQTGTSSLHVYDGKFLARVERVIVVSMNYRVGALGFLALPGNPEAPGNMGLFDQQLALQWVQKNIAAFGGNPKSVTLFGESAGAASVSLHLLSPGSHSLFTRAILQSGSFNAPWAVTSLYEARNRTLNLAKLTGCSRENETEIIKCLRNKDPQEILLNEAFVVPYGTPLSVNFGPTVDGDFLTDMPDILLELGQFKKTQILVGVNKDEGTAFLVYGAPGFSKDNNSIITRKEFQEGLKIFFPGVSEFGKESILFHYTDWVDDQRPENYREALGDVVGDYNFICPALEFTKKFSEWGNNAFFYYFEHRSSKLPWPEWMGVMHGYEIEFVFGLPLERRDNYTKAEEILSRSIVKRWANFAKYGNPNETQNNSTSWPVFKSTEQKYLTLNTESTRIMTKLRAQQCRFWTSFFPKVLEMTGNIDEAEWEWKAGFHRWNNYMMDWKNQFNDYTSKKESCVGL

[6] = molecular target: T1, Acetylcholinesterase; assay: Potency index, ratio of rivastigmine IC50 to compound IC50 for acetylcholinesterase (unknown origin)
[7] = Octanol-water partition coefficient, log P of the compound at pH 7.4 by shake flask method; assay type: physicochemical
Procedure, shortened: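 Shake flask partition between octanol and PBS (pH 7.4). Mixture shaken at 37 °C overnight, then centrifuged at 2000 rpm for 20 min. Phases analysed by C18 HPLC with methanol-0.1% TEA (85:15, v/v) at 1.0 mL/min and 32 °C, detection at 322 nm. Run in triplicate, log P calculated.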

[8] = Inhibition of carboxylesterase (unknown origin) using 4-nitrophenyl acetate as substrate by UV-Vis spectrophotometer; design: species or system Homo sapiens
Procedure, shortened: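 Read-out was 4-nitrophenol released by CaE hydrolysis of 1.0 mmol/L 4-nitrophenyl acetate, measured at 405 nm. Reactions ran in 100 mmol/L potassium phosphate buffer, pH 8.0, at 25 °C. CaE activity was taken as proportional to 4-nitrophenol concentration.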

Which results are given for `COc1cc(/C=C/C(=O)Nc2ccccc2)ccc1OCCCCCCN1CCCCC1`?
Ratio IC50 [1]: 18.3; IC50 [2]: 710 nM; Ki [3]: 480 nM; Ki [4]: 920 nM; IC50 [5]: 13000 nM; Ratio IC50 [6]: 15; logD [7]: 1.77; IC50 [8]: > 500000 nM
